From ChEMBL document CHEMBL4024749, “Discovery of 3,5-Diphenyl-4-methyl-1,3-oxazolidin-2-ones as Novel, Potent, and Orally Available Δ-5 Desaturase (D5D) Inhibitors” (J Med Chem, 2017)

Tests used:
[1] = Ratio of Cmax in dog ECG model at 5 mg/kg, iv to Cmax in ApoE knockout mouse at 1 mg/kg, po qd dosed via gavage for 2 weeks; type: ADME, organism-based; conditions: in vivo, 336 h
[2] = Oral bioavailability in mouse at 0.1 mg/kg, iv or 1 mg/kg administered as cassette dose up to 8 hrs; type: ADME, organism-based; conditions: in vivo
Canis familiaris = assay: Cardiotoxicity in dog at 5 mg/kg, iv by ECG analysis; type: toxicity, organism-based, Canis lupus familiaris; conditions: in vivo
Mus musculus [3] = assay: In vivo inhibition of D5D in ApoE knockout mouse assessed as decrease in AA/DGLA ratio at 3 mg/kg, po qd dosed via gavage for 2 weeks by HPLC analysis; type: functional; conditions: 336 h
Method in brief: (§1)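 ApoE KO mice, 13 weeks old, fed Western diet for 2 weeks; from day after diet start, dosed by gavage each morning at 10 mL/kg with suspension (0.3–3 mg/kg). Livers taken morning after final dose; phospholipid AA and DGLA measured by HPLC after labeling; AA/DGLA decrease relative to vehicle group as 100%.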

Cytochrome P450 2C8 = target: T1, Cytochrome P450 2C8 (Homo sapiens, UniProt P10632); assay: Inhibition of CYP2C8 (unknown origin); type: ADME
T1 sequence (P10632 whole entry): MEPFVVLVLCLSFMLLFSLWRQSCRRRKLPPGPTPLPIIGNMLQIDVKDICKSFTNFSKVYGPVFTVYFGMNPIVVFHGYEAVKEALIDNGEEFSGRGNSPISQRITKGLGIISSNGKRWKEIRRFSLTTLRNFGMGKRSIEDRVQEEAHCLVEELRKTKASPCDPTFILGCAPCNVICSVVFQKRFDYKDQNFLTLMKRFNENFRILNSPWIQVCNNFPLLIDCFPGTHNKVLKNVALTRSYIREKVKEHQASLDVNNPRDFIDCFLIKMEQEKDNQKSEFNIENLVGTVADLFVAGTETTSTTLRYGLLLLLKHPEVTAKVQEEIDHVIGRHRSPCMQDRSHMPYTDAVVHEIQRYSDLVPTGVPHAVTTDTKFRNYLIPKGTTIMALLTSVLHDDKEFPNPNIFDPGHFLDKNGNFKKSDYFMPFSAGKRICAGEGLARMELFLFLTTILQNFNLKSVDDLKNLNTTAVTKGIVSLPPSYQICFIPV

Mus musculus [4] = assay: In vivo inhibition of D5D in ApoE knockout mouse assessed as decrease in AA/DGLA ratio at 0.3 mg/kg, po qd dosed via gavage for 2 weeks by HPLC analysis; type: functional; conditions: 336 h; method in brief: as §1
[5] = Induction of CYP3A (unknown origin); type: ADME; conditions: human
[6] = Cmax in dog at 5 mg/kg, iv; type: ADME, organism-based, Canis lupus familiaris; design: dose 5 mg/kg, route intravenous; conditions: in vivo
[7] = MRT (0 to 8 hrs) in mouse at 0.1 mg/kg, iv or 1 mg/kg, po measured; type: ADME, organism-based; conditions: in vivo
[8] = Cmax in ApoE knockout mouse at 1 mg/kg, po qd dosed via gavage for 2 weeks by HPLC analysis; type: ADME, organism-based; design: dose 1 mg/kg, route oral; conditions: in vivo
Cytochrome P450 2C9 = Cytochrome P450 2C9 (Homo sapiens, UniProt P11712); assay: Inhibition of CYP2C9 (unknown origin); type: ADME
Chain of Cytochrome P450 2C9 (P11712 whole entry): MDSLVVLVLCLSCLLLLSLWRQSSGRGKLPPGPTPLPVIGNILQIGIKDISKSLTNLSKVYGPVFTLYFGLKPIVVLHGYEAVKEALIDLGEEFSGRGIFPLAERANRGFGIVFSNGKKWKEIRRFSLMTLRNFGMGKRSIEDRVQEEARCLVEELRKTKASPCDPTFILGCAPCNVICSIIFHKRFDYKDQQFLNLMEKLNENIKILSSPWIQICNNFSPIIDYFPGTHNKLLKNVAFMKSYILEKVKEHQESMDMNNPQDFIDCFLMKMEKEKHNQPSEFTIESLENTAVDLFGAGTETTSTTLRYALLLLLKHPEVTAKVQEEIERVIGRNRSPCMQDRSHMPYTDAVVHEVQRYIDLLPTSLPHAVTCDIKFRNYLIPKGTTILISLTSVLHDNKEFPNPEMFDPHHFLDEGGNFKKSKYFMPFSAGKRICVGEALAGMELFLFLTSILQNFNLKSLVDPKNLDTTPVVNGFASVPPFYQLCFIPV

hERG (KCNH2) = hERG (KCNH2) (Homo sapiens, UniProt Q12809); assay: Inhibition of human ERG at 10 uM by patch clamp assay
Chain of hERG (KCNH2) (Q12809 whole entry): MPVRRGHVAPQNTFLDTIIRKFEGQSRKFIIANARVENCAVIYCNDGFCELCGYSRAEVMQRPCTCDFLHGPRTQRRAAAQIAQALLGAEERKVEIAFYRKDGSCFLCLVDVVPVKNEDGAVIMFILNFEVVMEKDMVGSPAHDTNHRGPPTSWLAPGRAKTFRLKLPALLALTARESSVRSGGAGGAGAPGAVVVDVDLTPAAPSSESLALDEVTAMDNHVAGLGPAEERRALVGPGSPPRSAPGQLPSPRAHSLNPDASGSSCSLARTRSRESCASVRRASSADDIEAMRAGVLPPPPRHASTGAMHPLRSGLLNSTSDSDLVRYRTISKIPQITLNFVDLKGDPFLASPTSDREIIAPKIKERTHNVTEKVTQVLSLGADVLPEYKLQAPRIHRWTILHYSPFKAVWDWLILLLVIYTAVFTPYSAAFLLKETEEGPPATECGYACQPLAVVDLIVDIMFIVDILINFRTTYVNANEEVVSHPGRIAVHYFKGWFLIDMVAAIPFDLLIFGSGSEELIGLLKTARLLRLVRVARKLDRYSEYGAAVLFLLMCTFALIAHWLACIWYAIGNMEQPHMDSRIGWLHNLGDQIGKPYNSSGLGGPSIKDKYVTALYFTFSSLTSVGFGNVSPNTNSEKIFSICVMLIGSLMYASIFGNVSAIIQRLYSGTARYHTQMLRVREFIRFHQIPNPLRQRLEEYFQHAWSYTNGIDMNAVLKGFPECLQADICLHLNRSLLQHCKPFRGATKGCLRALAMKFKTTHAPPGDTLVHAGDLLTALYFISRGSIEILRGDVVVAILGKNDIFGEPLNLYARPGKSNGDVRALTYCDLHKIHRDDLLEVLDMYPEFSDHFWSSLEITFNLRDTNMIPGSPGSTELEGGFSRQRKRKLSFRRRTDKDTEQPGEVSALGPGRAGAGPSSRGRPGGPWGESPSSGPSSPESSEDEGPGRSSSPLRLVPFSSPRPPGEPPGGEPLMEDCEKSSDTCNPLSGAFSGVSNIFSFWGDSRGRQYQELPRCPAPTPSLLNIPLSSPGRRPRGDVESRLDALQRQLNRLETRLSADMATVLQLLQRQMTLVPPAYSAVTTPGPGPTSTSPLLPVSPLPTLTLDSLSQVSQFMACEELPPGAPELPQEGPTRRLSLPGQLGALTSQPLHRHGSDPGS

[9] = target: Acyl-CoA (8-3)-desaturase (Homo sapiens, UniProt O60427); assay: Inhibition of D5D in human HepG2 cells assessed as [14C]AA formation from [14C]DGLA preincubated for 30 mins followed by [14C]eicosatrienoic acid addition measured after 3 hrs by TLC analysis; type: cell-based
Chain of Acyl-CoA (8-3)-desaturase (Homo sapiens, UniProt O60427) (O60427 whole entry): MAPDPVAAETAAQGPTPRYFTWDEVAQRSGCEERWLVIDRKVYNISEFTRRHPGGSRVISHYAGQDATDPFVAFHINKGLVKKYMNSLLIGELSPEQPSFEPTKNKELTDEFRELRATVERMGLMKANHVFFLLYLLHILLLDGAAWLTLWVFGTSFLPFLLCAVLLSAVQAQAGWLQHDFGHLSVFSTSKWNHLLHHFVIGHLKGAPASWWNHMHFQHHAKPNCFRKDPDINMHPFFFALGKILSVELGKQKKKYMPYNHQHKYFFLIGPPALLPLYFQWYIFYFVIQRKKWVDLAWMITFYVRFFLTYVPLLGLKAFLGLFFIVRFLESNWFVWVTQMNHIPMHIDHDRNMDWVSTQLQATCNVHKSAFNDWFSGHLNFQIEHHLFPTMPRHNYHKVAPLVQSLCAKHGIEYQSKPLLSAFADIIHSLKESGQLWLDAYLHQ
Method in brief: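 HepG2 plated at 1 × 10^5 cells/well, cultured overnight in DMEM/10% FBS, PBS-washed, then preincubated 30 min at 37 °C with compound in DMEM with penicillin/streptomycin and 0.3% BSA. 0.1 μCi [14C]eicosatrienoic acid added and cells incubated 3 h at 37 °C; lipids saponified overnight at 55 °C with NaOH, acidified, extracted with chloroform/MeOH, separated by TLC.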

Mus musculus [10] = assay: In vivo inhibition of D5D in C57BL/6J mouse liver assessed as decrease in AA/DGLA ratio by measuring inhibition index at 3 mg/kg, qd administered via oral gavage for 4 days by HPLC analysis relative to control; type: functional; conditions: 96 h
Method in brief: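 Male C57BL/6J mice, 7–9 weeks old, on normal chow, individually caged; 3 mg/kg suspension in 0.5% methylcellulose by gavage each morning at 10 mL/kg for 4 days. Liver taken next morning; phospholipid fraction from about 40 mg tissue labeled, AA and DGLA measured by HPLC; AA/DGLA decrease versus vehicle group taken as 100%.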

[11] = AUC (0 to 8 hrs) in mouse at 0.1 mg/kg, iv or 1 mg/kg, po; type: ADME, organism-based; conditions: in vivo
CYP2C9 = CYP2C9 (Homo sapiens, UniProt P11712); assay: Inhibition of CYP2C9 (unknown origin) at 10 uM
Chain of CYP2C9 (P11712 whole entry): as the sequence (P11712 whole entry) above

Cytochrome P450 2D6 = Cytochrome P450 2D6 (Homo sapiens, UniProt P10635); assay: Inhibition of CYP2D6 (unknown origin); type: ADME
Chain of Cytochrome P450 2D6 (P10635 whole entry): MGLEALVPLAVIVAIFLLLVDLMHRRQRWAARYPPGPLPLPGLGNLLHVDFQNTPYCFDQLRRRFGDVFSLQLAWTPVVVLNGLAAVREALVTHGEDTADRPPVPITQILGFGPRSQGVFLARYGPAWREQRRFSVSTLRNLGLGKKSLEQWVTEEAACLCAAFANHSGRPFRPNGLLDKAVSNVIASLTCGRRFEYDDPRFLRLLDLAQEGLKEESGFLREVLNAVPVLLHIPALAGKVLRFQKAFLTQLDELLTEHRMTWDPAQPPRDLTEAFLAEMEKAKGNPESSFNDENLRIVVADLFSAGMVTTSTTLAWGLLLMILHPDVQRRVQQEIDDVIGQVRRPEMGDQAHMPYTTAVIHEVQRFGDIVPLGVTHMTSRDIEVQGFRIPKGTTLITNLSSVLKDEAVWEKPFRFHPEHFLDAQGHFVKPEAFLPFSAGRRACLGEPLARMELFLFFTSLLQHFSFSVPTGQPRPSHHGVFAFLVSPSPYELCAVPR

Mus musculus [12] = assay: In vivo inhibition of D5D in ApoE knockout mouse assessed as decrease in AA/DGLA ratio at 1 mg/kg, po qd dosed via gavage for 2 weeks by HPLC analysis; type: functional; conditions: 336 h; method in brief: as §1
[13] = target: Acyl-CoA (8-3)-desaturase (Rattus norvegicus, UniProt Q920R3); assay: Displacement of [3H]T-3364366 from D5D in rat liver microsomal membrane preincubated for 15 mins followed by radioligand addition measured after 150 mins by TopCount microscintillation counting assay; type: cell membranes
Chain of Acyl-CoA (8-3)-desaturase (Rattus norvegicus, UniProt Q920R3) (Q920R3 whole entry): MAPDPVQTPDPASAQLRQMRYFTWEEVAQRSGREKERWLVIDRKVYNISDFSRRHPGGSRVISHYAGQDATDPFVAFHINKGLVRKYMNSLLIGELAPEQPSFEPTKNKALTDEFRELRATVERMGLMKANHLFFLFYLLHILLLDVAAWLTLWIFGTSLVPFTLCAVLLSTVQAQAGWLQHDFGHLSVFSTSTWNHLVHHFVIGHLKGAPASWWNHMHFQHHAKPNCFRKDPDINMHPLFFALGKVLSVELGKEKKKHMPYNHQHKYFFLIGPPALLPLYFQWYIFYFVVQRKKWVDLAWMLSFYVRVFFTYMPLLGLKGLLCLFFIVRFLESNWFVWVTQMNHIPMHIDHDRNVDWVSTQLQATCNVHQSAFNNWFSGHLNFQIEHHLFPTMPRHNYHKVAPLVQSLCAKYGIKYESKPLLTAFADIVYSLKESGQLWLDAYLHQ
Method in brief: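 Rat liver microsome fraction (30 μg/well) preincubated 15 min with test compound at room temperature in 10 mM Tris-HCl pH 7.5, 100 mM KCl, 10 mM NaF buffer, 200 μL/well; bound ligand trapped on GF/C filters, washed 5× with ice-cold buffer, counted by scintillation. Nonspecific binding with 10 μM unlabeled T-3364366; IC50 from three-parameter logistic fit.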

Cytochrome P450 3A4 = Cytochrome P450 3A4 (Homo sapiens, UniProt P08684); assay: Inhibition of CYP3A4 (unknown origin); type: ADME
Chain of Cytochrome P450 3A4 (P08684 whole entry): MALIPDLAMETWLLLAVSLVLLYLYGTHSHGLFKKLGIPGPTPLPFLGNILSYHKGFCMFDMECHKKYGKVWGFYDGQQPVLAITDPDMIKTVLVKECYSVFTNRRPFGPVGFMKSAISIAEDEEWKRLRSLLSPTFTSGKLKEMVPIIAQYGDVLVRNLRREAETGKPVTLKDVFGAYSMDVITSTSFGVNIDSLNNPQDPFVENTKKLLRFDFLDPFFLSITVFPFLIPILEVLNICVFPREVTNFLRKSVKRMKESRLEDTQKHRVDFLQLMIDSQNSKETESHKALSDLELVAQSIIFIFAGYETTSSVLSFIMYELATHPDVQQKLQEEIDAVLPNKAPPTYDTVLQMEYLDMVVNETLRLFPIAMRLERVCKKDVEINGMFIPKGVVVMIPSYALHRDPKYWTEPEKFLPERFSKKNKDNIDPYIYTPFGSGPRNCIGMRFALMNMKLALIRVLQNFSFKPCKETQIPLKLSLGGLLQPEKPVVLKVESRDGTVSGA

[14] = Drug metabolism in human hepatocytes assessed as 3-(5-(4-fluorophenyl)-4-hydroxy-2-oxooxazolidin-3-yl)phenyl hydrogen sulfate formation by LC-MS/MS analysis; type: ADME, cell-based, Hepatocyte
Method in brief: (§2)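 Human or mouse hepatocytes incubated with compound; metabolites identified by LC/MS/MS and formation ratio (%) calculated as metabolite UV peak area after incubation over parent peak area before incubation × 100, assuming equal extinction coefficients.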

Liver [15] = assay: Drug metabolism in mouse liver assessed as 3-(5-(4-fluorophenyl)-2-oxooxazolidin-3-yl)phenyl hydrogen sulfate formation at 488 mg/kg/day, po by LC-MS/MS analysis; type: ADME, organism-based; conditions: in vivo
Method in brief: (§3)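 Mice given compound orally as dietary admixture at 488 mg kg−1 day−1; liver concentrations of parent and metabolites determined by LC/MS/MS, metabolites quantified assuming extinction coefficient equal to parent.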

Liver [16] = assay: Drug metabolism in mouse liver assessed as 5-(4-fluorophenyl)-3-(3-hydroxyphenyl)oxazolidin-2-one formation at 488 mg/kg/day, po by LC-MS/MS analysis; type: ADME, organism-based; conditions: in vivo; method in brief: as §3
[17] = Drug stability in mouse hepatocytes by LC-MS/MS analysis; type: ADME, cell-based, Hepatocyte
[18] = Drug metabolism in mouse hepatocytes assessed as 5-(4-fluorophenyl)-3-(3-hydroxyphenyl)oxazolidin-2-one formation by LC-MS/MS analysis; type: ADME, cell-based, Hepatocyte; method in brief: as §2
[19] = Drug metabolism in mouse hepatocytes assessed as 3-(5-(4-fluorophenyl)-4-hydroxy-2-oxooxazolidin-3-yl)phenyl hydrogen sulfate formation by LC-MS/MS analysis; type: ADME, cell-based, Hepatocyte; method in brief: as §2
[20] = Drug stability in human hepatocytes by LC-MS/MS analysis; type: ADME, cell-based, Hepatocyte
[21] = Drug metabolism in human hepatocytes assessed as 5-(4-fluorophenyl)-4-hydroxy-3-(3-methoxyphenyl)oxazolidin-2-one formation by LC-MS/MS analysis; type: ADME, cell-based, Hepatocyte; method in brief: as §2
Liver [22] = assay: Drug metabolism in mouse liver assessed as 5-(4-fluorophenyl)-4-hydroxy-3-(3-methoxyphenyl)oxazolidin-2-one formation at 488 mg/kg/day, po by LC-MS/MS analysis; type: ADME, organism-based; conditions: in vivo; method in brief: as §3
Liver [23] = assay: Drug metabolism in mouse liver assessed as (2S,3S,4S,5R,6S)-6-(5-(4-fluorophenyl)-3-(3-methoxyphenyl)-2-oxooxazolidin-4-yloxy)-3,4,5-trihydroxytetrahydro-2H-pyran-2-carboxylic acid formation at 488 mg/kg/day, po by LC-MS/MS analysis; type: ADME, organism-based; conditions: in vivo; method in brief: as §3
Liver [24] = assay: Drug metabolism in mouse liver assessed as 3-(5-(4-fluorophenyl)-4-hydroxy-2-oxooxazolidin-3-yl)phenyl hydrogen sulfate formation at 488 mg/kg/day, po by LC-MS/MS analysis; type: ADME, organism-based; conditions: in vivo; method in brief: as §3
[25] = Drug metabolism in mouse hepatocytes assessed as 5-(4-fluorophenyl)-4-hydroxy-3-(3-methoxyphenyl)oxazolidin-2-one formation by LC-MS/MS analysis; type: ADME, cell-based, Hepatocyte; method in brief: as §2
Liver [26] = assay: Drug metabolism in mouse liver assessed as (2S,3S,4S,5R,6S)-6-(3-(5-(4-fluorophenyl)-2-oxooxazolidin-3-yl)phenoxy)-3,4,5-trihydroxytetrahydro-2H-pyran-2-carboxylic acid formation at 488 mg/kg/day, po by LC-MS/MS analysis; type: ADME, organism-based; conditions: in vivo; method in brief: as §3

C[C@H]1[C@H](c2ccc(F)cc2)OC(=O)N1c1cc(C#N)cc(C#N)c1
Ratio [1]: > 25 | bioavailability [2]: 53.3% | Activity (Canis familiaris): Non-Toxic | inhibition in vivo at 3 mg/kg (Mus musculus [3]): 66% | inhibition (INH) (Cytochrome P450 2C8): Not Active | inhibition in vivo at 0.3 mg/kg (Mus musculus [4]): 61% | Activity [5]: Not Active | Cmax [6]: 7150 ng/mL | MRT last [7]: 4 h | Cmax [8]: 280 ng/mL | inhibition (INH) (Cytochrome P450 2C9): Not Active | inhibition at 10 µM (hERG (KCNH2)): 30.7% | IC50 [9]: 1.5 nM | inhibition in vivo at 3 mg/kg (Mus musculus [10]): 74% | AUC(0-t) [11]: 891 ng·h/mL | inhibition at 10 µM (CYP2C9): 28.5% | inhibition (INH) (Cytochrome P450 2D6): Not Active | inhibition in vivo at 1 mg/kg (Mus musculus [12]): 67% | IC50 [13]: 1.5 nM | inhibition (INH) (Cytochrome P450 3A4): Not Active

COc1cccc(N2CC(c3ccc(F)cc3)OC2=O)c1 (racemic)
Drug metabolism [14]: Metabolite_Notdetected | Drug metabolism (Liver [15]): 4.41 to 12.9 µg/g | Drug metabolism (Liver [16]): 0.51 to 1.21 µg/g | Stability [17]: 2.3% | Drug metabolism [18]: Metabolite_Notdetected | Drug metabolism [19]: Metabolite_Notdetected | Stability [20]: 22.5% | IC50 [9]: 4.1 nM | Drug metabolism [21]: Metabolite_Notdetected | Drug metabolism (Liver [22]): 0.25 to 0.65 µg/g | Drug metabolism (Liver [23]): Metabolite_Notdetected | Drug metabolism (Liver [24]): 0.48 to 1.78 µg/g | Drug metabolism [25]: Metabolite_Notdetected | Drug metabolism (Liver [26]): 0.83 to 2.5 µg/g | IC50 [13]: 8.5 nM
